Active and inactive are the calls of the source. The calls are words filed in the database; no cut-off is given here.
System: Lymphocyte
Assay: Inhibition of oxidative stress-induced mitochondrial membrane depolarization in diethyl maleate-treated human lymphocytes obtained from FRDA patient assessed as cells with intact mitochondrial membrane potential at 250 nM pretreated for 16 hrs using TMRM by FACS analysis (reference value: 95%)
Type: functional
Set-up: scale not given: the % may be the effect or the level left
Conditions: not given

SMILES | Activity
CCCCCCCCCCCCCCCCc1nc(N2CCC2)c(C)c(C)c1O | 68%
CCCCCCCCCCc1nc(N(C)C)c(C)c(C)c1O | 82%

System: Lymphocyte
Assay: Inhibition of oxidative stress-induced mitochondrial membrane depolarization in diethyl maleate-treated human lymphocytes obtained from FRDA patient assessed as cells with intact mitochondrial membrane potential at 100 nM pretreated for 16 hrs using TMRM by FACS analysis (reference value: 95%)
Type: functional
Set-up: scale not given: the % may be the effect or the level left
Conditions: not given

SMILES | Activity
CCCCCCCCCCCCCCCCc1nc(N2CCC2)c(C)c(C)c1O | 54%
CCCCCCCCCCc1nc(N(C)C)c(C)c(C)c1O | 65%

System: Lymphocyte
Assay: Inhibition of oxidative stress-induced mitochondrial membrane depolarization in diethyl maleate-treated human lymphocytes obtained from FRDA patient assessed as cells with intact mitochondrial membrane potential at 500 nM pretreated for 16 hrs using TMRM by FACS analysis (reference value: 95%)
Type: functional
Set-up: scale not given: the % may be the effect or the level left
Conditions: not given

SMILES | Activity
CCCCCCCCCCCCCCCCc1nc(N2CCC2)c(C)c(C)c1O | 85%
CCCCCCCCCCc1nc(N(C)C)c(C)c(C)c1O | 90%

Species: Bos taurus
Assay: Inhibition of bovine heart mitochondrial NADH oxidase complex I/III/IV assessed as remaining activity at 1 uM by spectrophotometry relative to untreated control
Conditions: not given

SMILES | Activity
CCCCCCCCCCCCCCCCc1nc(N2CCC2)c(C)c(C)c1O | 93%
CCCCCCCCCCc1nc(N(C)C)c(C)c(C)c1O | 35%

System: Lymphocyte
Assay: Cytoprotective activity in human lymphocytes obtained from Leigh's syndrome patient assessed as viable cells after 16 hrs by trypan blue exclusion assay
Type: functional, cell-based
Conditions: not given
How it was run: (§1)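 Lymphocytes from FRDA or Leigh's syndrome patients, grown in RPMI-1640 with 15% fetal calf serum and 2 mM glutamine, kept in log phase. Test agents at 0.1, 0.5 and 2.5 µM; diethyl maleate (DEM) added to deplete glutathione and induce oxidative stress. Viability expressed relative to untreated cells (100%). Values are mean ± SD/SEM as tabulated.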

SMILES | Activity
CCCCCCCCCCCCCCCCc1nc(N2CCC2)c(C)c(C)c1O | Dose-dependent effect
CCCCCCCCCCc1nc(N(C)C)c(C)c(C)c1O | Dose-dependent effect

System: Lymphocyte
Assay: Cytoprotective activity in human lymphocytes obtained from Leigh's syndrome patient assessed as viable cells at 0.1 uM after 16 hrs by trypan blue exclusion assay
Type: functional
Conditions: read-out: Activity
How it was run: as §1

SMILES | viability at 0.1 µM
CCCCCCCCCCCCCCCCc1nc(N2CCC2)c(C)c(C)c1O | 13%
CCCCCCCCCCc1nc(N(C)C)c(C)c(C)c1O | 6%

System: Lymphocyte
Assay: Cytoprotective activity in human lymphocytes obtained from Leigh's syndrome patient assessed as viable cells at 0.5 uM after 16 hrs by trypan blue exclusion assay
Type: functional
Conditions: read-out: Activity
How it was run: as §1

SMILES | viability at 0.5 µM
CCCCCCCCCCCCCCCCc1nc(N2CCC2)c(C)c(C)c1O | 82%
CCCCCCCCCCc1nc(N(C)C)c(C)c(C)c1O | 77%

System: Lymphocyte
Assay: Cytoprotective activity in human lymphocytes obtained from FRDA patient assessed as viable cells at 0.1 uM after 16 hrs by trypan blue exclusion assay
Type: functional
Conditions: read-out: Activity
How it was run: as §1

SMILES | viability at 0.1 µM
CCCCCCCCCCCCCCCCc1nc(N2CCC2)c(C)c(C)c1O | 54%
CCCCCCCCCCc1nc(N(C)C)c(C)c(C)c1O | 36%

System: Lymphocyte
Assay: Increase in ATP production in CoQ10-deficient lymphocytes (unknown origin) assessed as cellular ATP level at 10 uM after 48 hrs using luciferin-luciferase reaction by bioluminescence assay relative to control
Type: functional
Conditions: not given
How it was run: (§2)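 CoQ10-deficient lymphocyte line GM17932 grown in glucose-free RPMI 1640 with 25 mM galactose, 2 mM glutamine and 10% dialyzed FBS, forcing oxidative phosphorylation. Incubated with compounds at 5, 10 or 25 µM for 48 h. Total intracellular ATP measured by luciferin–luciferase reaction, expressed as % of untreated control.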

SMILES | Activity
CCCCCCCCCCCCCCCCc1nc(N2CCC2)c(C)c(C)c1O | 70%
CCCCCCCCCCc1nc(N(C)C)c(C)c(C)c1O | 52%

System: not listed separately
Assay: Drug metabolism in bovine liver microsomes at 25 uM after 30 mins by reverse phase HPLC analysis
Type: ADME, Bos taurus
Conditions: cattle, read-out: Drug metabolism
How it was run: (§3)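 Compounds incubated 30 min with activated bovine liver microsomes. Remaining parent compound quantified by reversed-phase HPLC and expressed as % recovered; mean ± SD.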

SMILES | metabolised at 0.5 h, 25 µM
CCCCCCCCCCc1nc(N(C)C)c(C)c(C)c1O | 25%

System: Lymphocyte
Assay: Inhibition of oxidative stress-induced mitochondrial membrane depolarization in diethyl maleate-treated human lymphocytes obtained from FRDA patient assessed as cells with intact mitochondrial membrane potential pretreated for 16 hrs using TMRM by FACS analysis
Type: functional, cell-based
Conditions: not given

SMILES | inhibition
CCCCCCCCCCc1nc(N(C)C)c(C)c(C)c1O | Dose-dependent effect

System: Lymphocyte
Assay: Cytoprotective activity in human lymphocytes obtained from FRDA patient assessed as viable cells after 16 hrs by trypan blue exclusion assay
Type: functional, cell-based
Conditions: not given
How it was run: as §1

SMILES | Activity
CCCCCCCCCCCCCCCCc1nc(N2CCC2)c(C)c(C)c1O | Dose-dependent effect
CCCCCCCCCCc1nc(N(C)C)c(C)c(C)c1O | Dose-dependent effect

Species: Bos taurus
Assay: Inhibition of bovine heart mitochondrial NADH oxidase complex I/III/IV assessed as remaining activity at 5 uM by spectrophotometry relative to untreated control
Conditions: not given

SMILES | Activity
CCCCCCCCCCCCCCCCc1nc(N2CCC2)c(C)c(C)c1O | 94%
CCCCCCCCCCc1nc(N(C)C)c(C)c(C)c1O | 28%

System: Lymphocyte
Assay: Inhibition of lipid peroxidation in diethyl maleate-treated human lymphocytes obtained from FRDA patient at 100 to 250 nM after 16 hrs using C11-BODIPY581/591 by FACS analysis
Type: functional, cell-based
Conditions: not given
How it was run: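 FRDA lymphocytes depleted of glutathione with DEM, probed with C11-BODIPY581/591. Green (oxidized) fluorescence read by flow cytometry at 490/510 nm. Median mean fluorescence taken relative to untreated control and converted to % lipid peroxidation scavenging; mean ± SEM, n = 3.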

SMILES | inhibition
CCCCCCCCCCCCCCCCc1nc(N2CCC2)c(C)c(C)c1O | Active
CCCCCCCCCCc1nc(N(C)C)c(C)c(C)c1O | Active

System: Lymphocyte
Assay: Cytoprotective activity in human lymphocytes obtained from Leigh's syndrome patient assessed as viable cells at 2.5 uM after 16 hrs by trypan blue exclusion assay
Type: functional
Conditions: read-out: Activity
How it was run: as §1

SMILES | viability at 2.5 µM
CCCCCCCCCCCCCCCCc1nc(N2CCC2)c(C)c(C)c1O | 81%
CCCCCCCCCCc1nc(N(C)C)c(C)c(C)c1O | 79%

System: Lymphocyte
Assay: Increase in ATP production in CoQ10-deficient lymphocytes (unknown origin) assessed as cellular ATP level at 5 uM after 48 hrs using luciferin-luciferase reaction by bioluminescence assay relative to control
Type: functional
Conditions: not given
How it was run: as §2

SMILES | Activity
CCCCCCCCCCCCCCCCc1nc(N2CCC2)c(C)c(C)c1O | 92%
CCCCCCCCCCc1nc(N(C)C)c(C)c(C)c1O | 89%

System: Lymphocyte
Assay: Inhibition of ROS generation in diethyl maleate-treated human lymphocytes obtained from FRDA patient compound pretreated at 100 to 500 nM for 16 hrs using DCFH-DA by FACS analysis
Type: functional, cell-based
Conditions: not given
How it was run: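 FRDA lymphocytes pretreated with compounds at 100, 250 and 500 nM for 16 h, then given DEM for 80 min to raise ROS. Stained with DCFH-DA for 15 min, then DCF fluorescence read by flow cytometry. Reported as % ROS scavenging; mean ± SEM of three experiments run in duplicate.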

SMILES | inhibition
CCCCCCCCCCCCCCCCc1nc(N2CCC2)c(C)c(C)c1O | Active
CCCCCCCCCCc1nc(N(C)C)c(C)c(C)c1O | Active

Species: Bos taurus
Assay: Inhibition of bovine heart mitochondrial NADH oxidase complex I/III/IV assessed as remaining activity at 10 uM by spectrophotometry relative to untreated control
Conditions: not given

SMILES | Activity
CCCCCCCCCCCCCCCCc1nc(N2CCC2)c(C)c(C)c1O | 95%
CCCCCCCCCCc1nc(N(C)C)c(C)c(C)c1O | 13%

System: Lymphocyte
Assay: Cytoprotective activity in human lymphocytes obtained from FRDA patient assessed as viable cells at 0.5 uM after 16 hrs by trypan blue exclusion assay
Type: functional
Conditions: read-out: Activity
How it was run: as §1

SMILES | viability at 0.5 µM
CCCCCCCCCCCCCCCCc1nc(N2CCC2)c(C)c(C)c1O | 70%
CCCCCCCCCCc1nc(N(C)C)c(C)c(C)c1O | 74%

System: Lymphocyte
Assay: Increase in ATP production in CoQ10-deficient lymphocytes (unknown origin) assessed as cellular ATP level at 25 uM after 48 hrs using luciferin-luciferase reaction by bioluminescence assay relative to control
Type: functional
Conditions: not given
How it was run: as §2

SMILES | Activity
CCCCCCCCCCCCCCCCc1nc(N2CCC2)c(C)c(C)c1O | 38%
CCCCCCCCCCc1nc(N(C)C)c(C)c(C)c1O | 13%

Species: Bos taurus
Assay: Inhibition of bovine heart mitochondrial NADH oxidase complex I/III/IV assessed as remaining activity by spectrophotometry relative to untreated control
Conditions: not given

SMILES | inhibition
CCCCCCCCCCCCCCCCc1nc(N2CCC2)c(C)c(C)c1O | Dose-dependent effect
CCCCCCCCCCc1nc(N(C)C)c(C)c(C)c1O | Dose-dependent effect

System: not listed separately
Assay: Metabolic stability in bovine liver microsomes at 25 uM after 30 mins by reverse phase HPLC analysis
Type: ADME, Bos taurus
Conditions: cattle, read-out: Stability
How it was run: as §3

SMILES | remaining at 0.5 h, 25 µM
CCCCCCCCCCCCCCCCc1nc(N2CCC2)c(C)c(C)c1O | 95%
CCCCCCCCCCc1nc(N(C)C)c(C)c(C)c1O | 70%

System: Lymphocyte
Assay: Cytoprotective activity in human lymphocytes obtained from FRDA patient assessed as viable cells at 2.5 uM after 16 hrs by trypan blue exclusion assay
Type: functional
Conditions: read-out: Activity
How it was run: as §1

SMILES | viability at 2.5 µM
CCCCCCCCCCCCCCCCc1nc(N2CCC2)c(C)c(C)c1O | 87%
CCCCCCCCCCc1nc(N(C)C)c(C)c(C)c1O | 87%
